Experiment [1] has as its target T1, Histone deacetylase (Homo sapiens) (UniProt Q13547+O15379+Q9UBN7+Q92769+Q9UQL6+Q8WUI4+Q9BY41+Q96DB2+P56524+Q9UKV0+Q969S8). Description: Inhibition of nuclear HDAC isolated from human HeLa cells at 32 uM. The experiment is classed as cell-free.
The target of experiment [2] is T2, Histone deacetylase 1 (Homo sapiens, UniProt Q13547). Description: Inhibition of recombinant HDAC1 expressed in HEK293 cells at 32 uM. The format is cell-based.
Experiment [3] has as its target T3, Protein deacetylase HDAC6 (Homo sapiens) (UniProt Q9UBN7).
T3 sequence (whole entry): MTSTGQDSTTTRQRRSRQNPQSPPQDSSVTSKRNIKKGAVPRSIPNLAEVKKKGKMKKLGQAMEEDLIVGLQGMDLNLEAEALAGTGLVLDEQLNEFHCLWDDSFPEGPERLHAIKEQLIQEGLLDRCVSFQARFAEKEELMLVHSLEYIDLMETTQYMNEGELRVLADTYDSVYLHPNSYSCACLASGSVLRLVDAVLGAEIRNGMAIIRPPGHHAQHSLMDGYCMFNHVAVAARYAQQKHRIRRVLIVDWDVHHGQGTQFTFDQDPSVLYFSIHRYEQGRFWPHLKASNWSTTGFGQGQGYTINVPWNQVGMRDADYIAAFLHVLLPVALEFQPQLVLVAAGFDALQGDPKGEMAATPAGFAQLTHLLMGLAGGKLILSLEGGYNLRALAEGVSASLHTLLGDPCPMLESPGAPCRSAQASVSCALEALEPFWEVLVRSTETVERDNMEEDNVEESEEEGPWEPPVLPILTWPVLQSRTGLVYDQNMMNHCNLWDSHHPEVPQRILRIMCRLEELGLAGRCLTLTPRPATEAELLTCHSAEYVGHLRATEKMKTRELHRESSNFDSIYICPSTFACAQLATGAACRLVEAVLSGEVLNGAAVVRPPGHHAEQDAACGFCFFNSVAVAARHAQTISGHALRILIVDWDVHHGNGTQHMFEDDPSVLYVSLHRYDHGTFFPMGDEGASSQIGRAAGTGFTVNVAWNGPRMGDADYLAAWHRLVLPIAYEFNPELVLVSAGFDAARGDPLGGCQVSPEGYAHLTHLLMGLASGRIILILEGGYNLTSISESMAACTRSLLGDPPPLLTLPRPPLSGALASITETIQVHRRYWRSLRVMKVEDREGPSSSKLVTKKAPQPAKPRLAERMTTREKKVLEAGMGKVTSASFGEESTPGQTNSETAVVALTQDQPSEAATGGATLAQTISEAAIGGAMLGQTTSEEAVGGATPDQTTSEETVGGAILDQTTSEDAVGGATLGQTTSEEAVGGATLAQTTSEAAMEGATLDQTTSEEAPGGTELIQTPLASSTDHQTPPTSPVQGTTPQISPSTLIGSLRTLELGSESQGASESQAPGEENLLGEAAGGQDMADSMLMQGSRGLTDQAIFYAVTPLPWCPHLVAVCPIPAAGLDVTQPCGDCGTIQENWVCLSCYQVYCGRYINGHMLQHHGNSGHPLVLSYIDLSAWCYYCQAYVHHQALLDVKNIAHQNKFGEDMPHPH
Put plainly: Inhibition of recombinant HDAC6 expressed in HEK293 cells at 32 uM. The experiment is classed as cell-based.

Experiment [4] addresses T1, Histone deacetylase (Homo sapiens). Put plainly: Inhibition of HDAC in human HeLa cells at 32 uM. The format is cell-based. The method, boiled down: (§1)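 HeLa cells were seeded at 5 × 10^3/well, grown for 24 h, and exposed to compound for 3 h. Cell-permeable Boc-K(Ac)-AMC was added for a further 3 h. Lysis/developer buffer containing trypsin and 10 µM TSA followed, with 3 h incubation. AMC fluorescence was read at ex 355/em 460 nm, and % inhibition was given at the stated concentration.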

For experiment [5], the system named is HeLa. Put plainly: Cytotoxicity against human HeLa cells after 72 hrs by alamar blue assay. The experiment is classed as functional, cell-based. The method, boiled down: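 HeLa cells were seeded at densities allowing growth through 72 h of compound exposure at 37 °C, 5% CO2. Viability was read by Alamar Blue (resazurin) reduction. Replicate assays were averaged, and IC50 was taken from concentration-effect curves.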

Experiment [6] concerns the target T1, Histone deacetylase (Homo sapiens). Description: Inhibition of nuclear HDAC isolated from human HeLa cells at 30 uM. The format is cell-free.
Experiment [7] deals with T2, Histone deacetylase 1. Description: Inhibition of recombinant HDAC1 expressed in HEK293 cells. The experiment is classed as cell-based.
For experiment [8], the target named is T4, Protein deacetylase HDAC6 (Homo sapiens, UniProt Q9UBN7).
T4 sequence (Q9UBN7 whole entry): T3 sequence (whole entry)
Description: Inhibition of recombinant HDAC6 expressed in HEK293 cells. The format is cell-based.

Experiment [9] deals with Histone deacetylase. Put plainly: Inhibition of nuclear HDAC isolated from human HeLa cells. The format is cell-based.
The target in experiment [10] is Histone deacetylase. Put plainly: Inhibition of HDAC in human HeLa cells. The format is cell-based.
For experiment [11], the target named is Histone deacetylase. Put plainly: Inhibition of HDAC in human HeLa cells assessed as induction of histone H3 hyperacetylation after 24 hrs. The format is cell-based.
Experiment [12] deals with RKO. Description: Cytotoxicity against arrested non proliferative human RKO cells after 24 hrs. To be noted: in the assay text read “after 72 hrs” for “after 24 hrs”. The format is functional, cell-based. The gist of the method:
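Alamar Blue (resazurin) read-out of metabolic activity. RKO p21waf1 transfectant cells were arrested by inducing p21waf1 with 10 µM ponasterone A for 24 h, then seeded at 2 × 10^4 cells/well and treated with compound. IC50 was taken from the concentration-effect curve.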

Experiment [13] has as its system RKO. Put plainly: Induction of apoptosis in human RKO cells assessed as accumulation at subG1 phase by flow cytometry. The format is functional, cell-based. The method, boiled down:
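RKO cells were seeded at 5 × 10^5 per 10 cm dish and grown for 24 h in log phase. They were then exposed to compound at 1 and 10 µM for 24 h. Flow cytometry assigned cells to subG1 (apoptosis), G1 (2N), S and G2/M (4N).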

Experiment [14] has as its system RKO. Description: Induction of apoptosis in human RKO cells at 10 uM after 24 hrs by flow cytometry.
In experiment [15] the target is T1, Histone deacetylase (Homo sapiens). Put plainly: Inhibition of HDAC in human HeLa cells at 50 uM. The format is cell-based. The gist of the method: as §1
For experiment [16], the target named is T4, Protein deacetylase HDAC6. Put plainly: Inhibition of recombinant HDAC6 expressed in HEK293 cells using variable substrate concentration by Lineweaver-Burke plot. The format is cell-based. The gist of the method:
(§2)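 Inhibitor was used at 1/4, 1/2, 1, 2 and 4 times the IC50-derived concentration. Ki was obtained from Lineweaver-Burk plots, with y-axis intersection indicating substrate competition.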

For experiment [17], the target named is T3, Protein deacetylase HDAC6 (Homo sapiens). Put plainly: Inhibition of HDAC6 in human A549 NSCLC cells assessed as induction of alpha-tubulin hyperacetylation at 10 uM after 24 hrs by Western blotting. The experiment is classed as cell-based. The gist of the method: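 A549 NSCLC cells were exposed to compound for 24 h and lysed. Western blots were probed for acetylated α-tubulin and acetylated histone H3 K1-20, then reprobed with histone H3 and α-tubulin antibodies as controls.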
On the technique in general: A western blot detects proteins with antibodies after separation by electrophoresis.

For experiment [18], the system named is HeLa. Description: Cytotoxicity against human HeLa cells at 50 uM after 72 hrs by alamar blue assay. The experiment is classed as functional. (Alamar Blue is a resazurin reagent that responds to reducing activity.)
Experiment [19] concerns the target T2, Histone deacetylase 1. Description: Inhibition of recombinant HDAC1 expressed in HEK293 cells at 30 uM. The format is cell-based.
Experiment [20] has as its target T2, Histone deacetylase 1. Description: Inhibition of recombinant HDAC1 expressed in HEK293 cells using variable substrate concentration by Lineweaver-Burke plot. The format is cell-based. The method, boiled down:
as §2

Experiment [21] deals with T1, Histone deacetylase (Homo sapiens). Put plainly: Inhibition of HDAC in human HeLa cells assessed as induction of p21waf1 at 50 uM after 24 hrs by Western blotting. The format is cell-based. The method, boiled down:
(§3)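 HeLa cells were treated with compound at 5 and 50 µM for 24 h, then lysed in Tris pH 8 RIPA-type buffer. Equal protein amounts were separated by SDS-PAGE and blotted to PVDF. Blots were probed for acetylated histone H3 K1-20 and p21waf1, then reprobed for β-actin as loading control.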

Experiment [22] shares this target. Description: Inhibition of HDAC in human HeLa cells assessed as induction of histone H3 hyperacetylation at 50 uM after 24 hrs by Western blotting. The format is cell-based. The gist of the method:
as §3

The source made the active and inactive calls. The rule behind the calls is not given here.

T2 sequence (Q13547 whole entry): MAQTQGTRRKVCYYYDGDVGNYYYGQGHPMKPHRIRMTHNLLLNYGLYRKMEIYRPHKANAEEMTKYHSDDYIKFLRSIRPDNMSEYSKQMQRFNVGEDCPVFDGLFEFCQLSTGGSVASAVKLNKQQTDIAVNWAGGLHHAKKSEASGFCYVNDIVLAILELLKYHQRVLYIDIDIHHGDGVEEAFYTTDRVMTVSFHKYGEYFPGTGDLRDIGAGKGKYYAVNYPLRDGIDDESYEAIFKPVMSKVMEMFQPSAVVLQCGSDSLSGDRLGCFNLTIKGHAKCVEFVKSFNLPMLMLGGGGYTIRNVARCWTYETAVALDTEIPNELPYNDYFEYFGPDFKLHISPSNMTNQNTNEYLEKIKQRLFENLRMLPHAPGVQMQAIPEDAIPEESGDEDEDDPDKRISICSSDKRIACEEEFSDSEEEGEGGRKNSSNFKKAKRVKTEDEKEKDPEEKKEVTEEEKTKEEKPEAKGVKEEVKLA

Consider `COc1ccc(C(=O)CSC(=S)N2CCOCC2)cc1`, for which the inhibition in experiment [1] is 2%; on Histone deacetylase 1 [2] it was 0%; in experiment [3], -2%; in experiment [4], 0%.
In the case of `CCNC(=S)NCC(=O)c1ccc(OC)cc1`, the IC50 in the experiment on HeLa [5] was 5.81 µM. In addition, the inhibition in experiment [6] was -6%.
Take `CCSC(=S)SCC(=O)c1ccc(C)cc1`: the half-maximal inhibitory concentration (IC50) turned out to be 6.99 µM on Histone deacetylase 1 [7], 1.25 µM in [8], 0.375 µM against Histone deacetylase [9] and 81.2 µM on Histone deacetylase [10]. For the same molecule, at Histone deacetylase [11], the concentration giving a half-maximal response (EC50) turned out to be 4.8 µM. In addition, the outcome in the experiment on RKO [12], in the experiment on RKO [13] and in the experiment with RKO [14] was Active.
Consider `CCSC(=S)OCC(=O)c1ccc(OC)cc1`, for which the midpoint of inhibition in the experiment with HeLa [5], the IC50, lay at 2.99 µM. Besides, the inhibition is 16% in experiment [1], 6% at Histone deacetylase 1 [2], 16% in [3] and 28% in experiment [15].
As to `CCSC(=S)SCC(=O)c1cccc(NC(=O)c2ccccc2)c1`, the IC50 at Histone deacetylase 1 [7] came out at 1.22 µM; in experiment [8] it was 0.065 µM; against Histone deacetylase [9], 0.12 µM; against Histone deacetylase [10], 0.964 µM; in the experiment on HeLa [5], 8.23 µM. In addition, the Ki in experiment [16] is 0.11 µM. Moreover, in [17], the result was Active.
As for `CCSC(=S)SCC(=O)c1ccc(C(=O)Nc2ccc(Cl)cc2)cc1`, the IC50 in experiment [8] worked out at 1.45 µM; on Histone deacetylase [9], 0.079 µM. In the experiment on HeLa [18], the inhibition at 50 µM stood at 0%. Moreover, the inhibition on Histone deacetylase 1 [19] amounted to 1%.
In the case of `CCSC(=S)SCC(=O)c1ccc(CC(=O)NCCOc2ccccc2)s1`, the IC50 at Histone deacetylase 1 [7] was 0.385 µM; in experiment [8], 0.204 µM; on Histone deacetylase [9], 0.018 µM; on Histone deacetylase [10] it was 0.624 µM; in the experiment with HeLa [5], 5.78 µM. Also, the Ki on Histone deacetylase 1 [20] was 0.46 µM.
With `CCSC(=S)SCC(=O)c1cccc(S(=O)(=O)Nc2ccc3c(c2)OCO3)c1`, the half-maximal inhibitory concentration (IC50) at Histone deacetylase 1 [7] turned out to be 0.501 µM; in experiment [8], 0.431 µM; at Histone deacetylase [9] it was 0.014 µM; against Histone deacetylase [10], 1.86 µM; with HeLa [5] it was 9.18 µM. Further, the outcome in experiment [21] and in experiment [22] was Active.

As a reminder, the inhibition is the change of the read-out against control, counted positive when it falls. A word on the IC50: it is the midpoint of a concentration-inhibition curve. As a reminder, the EC50 is the midpoint of the concentration-response curve. Broadly, the Ki is the dissociation constant of the complex between target and ligand, obtained from inhibition or displacement.
